Screening results (PubChem)
An excerpt weighted towards active compounds, which were near 1.6% of everything screened.
MT1-MMP act inh: inhibitors of human MT1-MMP activation; HT1080 RFP-PRO-GFP cells, GFP/RFP ratio fluorescence, overnight; percent of plate control window, DMSO zero; GFP/RFP ratio change, % at 20 µM; actives 0.061% (n = 360,000);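 active = GFP/RFP ratio change of at least 30% with cell ATP level not reduced by more than half and red fluorescence within 50% of control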
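Assay system: RFP-PRO-GFP reporter HT1080 cells; read-out basis: GFP/RFP fluorescence ratio; benchmarks: DMSO wells and RFP-L50D-GFP cells; doses: 20 µM single dose, 1% DMSO; schedule: overnight cell settling, then overnight compound exposure, 37 °C, 5% CO2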
DDE Tn7 FP inh: inhibitors of Tn7 peptide binding to human fibrin DD(E) | FP displacement of FITC-Tn7 peptide from fibrin DD(E); 0% = median of compound wells per plate | P02675 | actives 0.13% (n = 370,000) | inhibition, % at 8.3 µM;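 active = inhibition above the mean of compounds falling within the control limits plus 3 SD of them, cut at about 14% in these data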;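 also: 0% = plate median of compound wells and 100% = 10 µM Aha-Tn7 peptide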
Target sequence (P02675 whole entry, looked up): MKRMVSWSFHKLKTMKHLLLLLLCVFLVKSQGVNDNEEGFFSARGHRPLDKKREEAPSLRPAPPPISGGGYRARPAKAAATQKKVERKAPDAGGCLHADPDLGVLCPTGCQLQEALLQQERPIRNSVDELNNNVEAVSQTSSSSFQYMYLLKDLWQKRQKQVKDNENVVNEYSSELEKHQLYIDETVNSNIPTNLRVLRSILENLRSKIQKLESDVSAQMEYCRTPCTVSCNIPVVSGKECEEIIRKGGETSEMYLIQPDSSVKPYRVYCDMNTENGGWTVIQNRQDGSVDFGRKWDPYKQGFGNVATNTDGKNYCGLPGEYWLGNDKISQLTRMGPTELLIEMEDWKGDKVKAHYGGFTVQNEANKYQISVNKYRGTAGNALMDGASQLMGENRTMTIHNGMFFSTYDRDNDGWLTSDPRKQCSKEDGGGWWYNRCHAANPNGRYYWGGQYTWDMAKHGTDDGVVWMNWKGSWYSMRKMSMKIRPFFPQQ
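Also added: labelled Tn7 tracer, 0.1 µM; Assay system: human fibrin DD(E) protein; Amount: 2 µM fibrin DD(E); Schedule: 10 min compound pre-incubation, 3 h probe incubation at room temperature; Repeats: one replicate per compound; Read-out basis: percent inhibition; Measured by: fluorescence polarization of the labelled Tn7 tracer.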
Tn6 DDE FP: disrupts Tn6 cyclic peptide binding to fibrin D-Dimer-E complex | AID 720509 | inhibition, % at 8.3 µM | Fibrin DD(E) TRITC-Tn6 fluorescence polarization displacement | actives 0.21% (n = 370,000);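 active = inhibition above a per-campaign cutoff: mean of compounds within control limits plus 3 SD, cut at about 15% in these data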;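 also: 0% = median of all compound wells on the plate and 100% = blocking peptide control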
ADAM10 inh: inhibits human ADAM10; O14672; recombinant ADAM10, EDANS/DABCYL FRET peptide cleavage, 3 h; inhibition, % at 7 µM; actives 0.62% (n = 370,000); AID 720582;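 active = inhibition above a per-campaign cutoff equal to the mean of compounds falling between control-based bounds plus 3 SD, cut at about 20% in these data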;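 also: 0% = DMSO wells while the 100% control is not disclosed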
ADAM17 inh: inhibitors of human ADAM17; P78536; actives 0.83% (n = 370,000); inhibition, % at 6.95 µM; recombinant ADAM17, EDANS/DABCYL FRET peptide cleavage;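 active = inhibition above the mean of compounds lying between control limits plus 3 SD, set per campaign, cut at about 8.5% in these data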;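 also: 0% = DMSO-only wells as the low control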
ADAM10 confirm: human ADAM10 inhibition, confirmation; shares compounds with ADAM10 inh; ADAM10 QFRET peptide cleavage, EDANS fluorescence; inhibition, % at 6.95 µM; actives 1% (n = 2,100);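 active = inhibition above about 20% chosen separately for each screening run, limit read from the data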;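 also: 0% = DMSO wells and 100% = marimastat wells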
ADAM17 counter: inhibits human ADAM17 in ADAM10 exosite counter-screen; shares compounds with ADAM10 inh; ADAM17 QFRET peptide cleavage, EDANS fluorescence; inhibition, % at 6.95 µM; actives 0.5% (n = 2,100); AID 743214;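 active = mean triplicate inhibition above the solvent-only control wells' mean plus 3 SD, cut at about 12% in these data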;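 also: 0% = DMSO wells and 100% = marimastat wells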
ADAM10 ctr: ADAM10 inhibition, counter-screen for ADAM17 exosite hits; recombinant ADAM10, EDANS/DABCYL FRET peptide cleavage, 3 h; actives 47% (n = 2,900); inhibition, % at 6.95 µM; shares compounds with ADAM17 inh;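 active = mean inhibition over the triplicate runs exceeds the activity threshold set in the earlier primary screen, cut at about 20% in these data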;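 also: 0% = DMSO wells and 100% = marimastat wells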
ADAM17 confirm: confirmation of inhibitors of human ADAM17. shares compounds with ADAM17 inh. recombinant ADAM17, EDANS/DABCYL QFRET peptide cleavage. inhibition, % at 6.95 µM. actives 65% (n = 2,900). AID 743257;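 active = mean inhibition across replicates above the hit cutoff set in the primary screen, cut at about 8.5% in these data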;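 also: 0% = DMSO wells and 100% = marimastat wells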
* hit, by the source's call; . = no result given.

SMILES	MT1-MMP act inh	DDE Tn7 FP inh	Tn6 DDE FP	ADAM10 inh	ADAM17 inh	ADAM10 confirm	ADAM17 counter	ADAM10 ctr	ADAM17 confirm
C=CCNC(=O)c1c(CSc2ccccc2)noc1C(=O)NCc1ccccc1	-1	-1	1	19	4	.	.	.	.
Cc1cccc(Nc2nc(N)c([N+](=O)[O-])c(NCc3ccco3)n2)c1	-8	-11	-20	31*	16*	2	1	20*	10*
CC(C)(C)OC(=O)[C@H](Cc1ccccc1)NC(=O)c1nc[nH]c1C(=O)NC1CCN(C(=O)OC(C)(C)C)CC1	1	-6	1	24*	11*	5	1	50*	23*
O/N=C/c1cc(Br)ccc1OCc1ccccc1F	2	-8	-2	21*	9.1*	5	1	30*	17*
CC(C)C[C@H](NC(=O)c1nc[nH]c1C(=O)NCCCCCNC(=O)OC(C)(C)C)C(=O)OCc1ccccc1	3	-2	-1	29*	14*	9	2	42*	21*
COc1cccc(-n2c(-c3ccc4[nH]c(C)c(C)c4c3)n[nH]c2=S)c1	3	2	-3	29*	14*	6	3	-1	6
COc1cccc2cc3c(nc12)C[C@@H]1CCCC(=O)N2CCC[C@@]12C3	.	-2	6	-43	-12	.	.	.	.
O=C(Nc1ccccc1)OC1CCC2CC1CCC2OC(=O)Nc1ccccc1 (configuration not stated)	-3	-2	0	24*	12*	9	3	38*	18*
CCC(=O)Nc1ccc2c(c1)C(=O)N(C)[C@@H]1CC[C@@H](CC(=O)OC)O[C@H]1CO2	.	1	-4	-12	0	.	.	.	.
COc1ccc(Nc2oc(COc3cccc(C)c3)nc2C#N)cc1	6	-8	-9	30*	10*	4	1	21*	13*
COc1cc(CCN=Cc2cccc(OC)c2O)c([N+](=O)[O-])cc1OC	.	1	-1	-9	-2	.	.	.	.
CCCCC(=O)N(C)c1c(CC)nc2c(OCCC3CCCCC3)cccn12	-9	2	9	-4	2	.	.	.	.
C[C@H]1CN([C@@H](C)CO)C(=O)c2cccc(NS(=O)(=O)c3ccc(F)cc3)c2O[C@H]1CN(C)Cc1ccc(Cl)c(Cl)c1	-5	-5	-2	20*	9.2*	5	1	28*	15*
CCN(CC)c1ccc(NC(=O)/C=C\c2ccccc2Cl)cc1	9	1	-9	27*	14*	6	3	38*	19*
OC(c1ccccc1)c1nc(-c2csc3ccccc23)cs1 (configuration not stated)	2	-4	-4	33*	16*	3	1	30*	16*
CC(C)(C)OC(=O)C(Cc1ccc(OC(C)(C)C)cc1)NC(=O)CNC(=O)OCc1ccccc1 (configuration not stated)	-11	-8	0	25*	13*	-1	0	15	8
O=[N+]([O-])c1ccc(Cn2ccc3ccc(-c4ccc5ccn(Cc6ccccc6)c5c4)cc32)cc1	.	0	4	-7	-5	.	.	.	.
O=C(CCc1ccccc1-c1ccccc1CCNC(=O)c1ccc(F)c(F)c1)NCc1ccccc1	.	0	2	-3	0	.	.	.	.
